≈ marks a conversion by molar mass, not a printed value.

3 compounds from ChEMBL document CHEMBL4043191, “Discovery of novel inhibitors of multidrug-resistant Acinetobacter baumannii” (2017) can be followed below.

Assay [1] has as its system Acinetobacter baumannii. Put plainly: Antimicrobial activity against Acinetobacter baumannii isolate AB5075 assessed as reduction in bacterial colony count at 64 ug/ml incubated for 24 hrs by time kill kinetics assay relative to initial bacterial inoculum. In kind it is functional. In outline:
(§1)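 Time-kill assay on AB5075. 1 mL CAMHB containing compound at 1, 2, 4 or 8× MIC was seeded with 5–7 x 10^5 CFU/mL and shaken at 37 °C for 24 h. Aliquots taken at 0, 6, 12 and 24 h were serially diluted, plated on LB agar and incubated 24 h at 37 °C before counting. Result given as log10 CFU/mL decrease versus initial inoculum. No-drug control; duplicate runs.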

The test system of assay [2] is Acinetobacter baumannii. The assay is described as follows: Antimicrobial activity against Acinetobacter baumannii isolate AB5075 assessed as reduction in bacterial colony count at 32 ug/ml incubated for 24 hrs by time kill kinetics assay relative to initial bacterial inoculum. In kind it is functional. The procedure, abridged: as §1
Assay [3] has as its system Acinetobacter baumannii. The assay is described as follows: Antimicrobial activity against Acinetobacter baumannii ATCC AB19606 incubated for 16 to 20 hrs by broth microdilution method. The class given is functional. In outline: (§2)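 CLSI broth microdilution in CAMHB, twofold dilutions at final 0.250–128 µg/mL, each in triplicate. Overnight colonies from 5% horse blood agar were suspended in PBS to OD600 0.1 and diluted to a starting inoculum of 5 x 10^5 CFU/mL. Incubated 37 °C for 16–20 h. MIC is the lowest concentration with no visible growth. Quality control used E. coli ATCC 25922 with ampicillin. Final DMSO <1%.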

The subject of assay [4] is Acinetobacter baumannii. Put plainly: Antimicrobial activity against Acinetobacter baumannii isolate AB3638 incubated for 16 to 20 hrs by broth microdilution method. In kind it is functional. The procedure, abridged: as §2
Assay [5] relates to Acinetobacter baumannii. Put plainly: Antimicrobial activity against Acinetobacter baumannii isolate AB5674 incubated for 16 to 20 hrs by broth microdilution method. The class given is functional. In outline: as §2
Assay [6] concerns Acinetobacter baumannii. Put plainly: Antimicrobial activity against Acinetobacter baumannii isolate AB5075 assessed as reduction in bacterial colony count at 128 ug/ml incubated for 24 hrs by time kill kinetics assay relative to initial bacterial inoculum. In kind it is functional. In outline:
as §1

Assay [7] relates to Acinetobacter baumannii. The assay is described as follows: Antimicrobial activity against Acinetobacter baumannii isolate AB0087 incubated for 16 to 20 hrs by broth microdilution method. The class given is functional. In outline: as §2
Assay [8] deals with Acinetobacter baumannii. The assay is described as follows: Antimicrobial activity against Acinetobacter baumannii ATCC AB17978 incubated for 16 to 20 hrs by broth microdilution method. The class given is functional. The procedure, abridged: as §2
A general note: Dilution methods test growth across graded concentrations, often in twofold steps.

Assay [9] concerns Acinetobacter baumannii. Put plainly: Antimicrobial activity against Acinetobacter baumannii isolate AB585 incubated for 16 to 20 hrs by broth microdilution method. The class given is functional. In outline: as §2
For assay [10], the system named is Acinetobacter baumannii. Put plainly: Antimicrobial activity against Acinetobacter baumannii isolate AB0967 incubated for 16 to 20 hrs by broth microdilution method. In kind it is functional. In outline: as §2
In assay [11] the test system is Acinetobacter baumannii. Put plainly: Antimicrobial activity against Acinetobacter baumannii isolate AB4052 incubated for 16 to 20 hrs by broth microdilution method. In kind it is functional. In outline:
as §2

Assay [12] has as its system Acinetobacter baumannii. Put plainly: Antimicrobial activity against Acinetobacter baumannii isolate AB4795 incubated for 16 to 20 hrs by broth microdilution method. In kind it is functional. In outline: as §2
In assay [13] the test system is Acinetobacter baumannii. The assay is described as follows: Antimicrobial activity against Acinetobacter baumannii isolate AB5075 incubated for 16 to 20 hrs by broth microdilution method. In kind it is functional. The procedure, abridged: as §2
Assay [14] deals with Acinetobacter baumannii. Put plainly: Antimicrobial activity against Acinetobacter baumannii isolate AB499 incubated for 16 to 20 hrs by broth microdilution method. In kind it is functional. The procedure, abridged: as §2
For assay [15], the system named is Acinetobacter baumannii. Put plainly: Antimicrobial activity against Acinetobacter baumannii isolate AB3560 incubated for 16 to 20 hrs by broth microdilution method. In kind it is functional. The procedure, abridged:
as §2

Assay [16] has as its system Acinetobacter baumannii. Put plainly: Antimicrobial activity against Acinetobacter baumannii isolate AB5711 incubated for 16 to 20 hrs by broth microdilution method. The class given is functional. The procedure, abridged:
as §2

The subject of assay [17] is Acinetobacter baumannii. Put plainly: Antimicrobial activity against Acinetobacter baumannii isolate AB5075 assessed as reduction in bacterial colony count at 16 ug/ml incubated for 24 hrs by time kill kinetics assay relative to initial bacterial inoculum. The class given is functional. In outline: as §1
The subject of assay [18] is Acinetobacter baumannii. The assay is described as follows: Antimicrobial activity against Acinetobacter baumannii isolate AB4957 incubated for 16 to 20 hrs by broth microdilution method. In kind it is functional. The procedure, abridged:
as §2

Assay [19] relates to Acinetobacter baumannii. Put plainly: Bactericidal activity against Acinetobacter baumannii isolate AB5075 assessed as reduction in bacterial colony count at 32 ug/ml incubated for 30 mins by time kill kinetics assay relative to initial bacterial inoculum relative to control. Also noted: scale not given: the % may be the effect or the level left.
Assay [20] relates to Acinetobacter baumannii. Put plainly: Antimicrobial activity against Acinetobacter baumannii isolate AB5075 assessed as reduction in bacterial colony count at 32 ug/ml incubated for 30 mins by time kill kinetics assay relative to initial bacterial inoculum.

In general, MIC refers to the lowest concentration found to suppress growth. For `CCO[C@@H]1CCC[C@H](CC(=O)NNc2ccccc2)[C@H]1O`, the Activity in the assay with Acinetobacter baumannii [1] is on record as 1.24 log10CFU/ml; in the assay on Acinetobacter baumannii [2], 0.75 log10CFU/ml; in the assay with Acinetobacter baumannii [6], 1.74 log10CFU/ml; in the assay with Acinetobacter baumannii [17], 0.46 log10CFU/ml. Also, the MIC in the assay on Acinetobacter baumannii [3] came out at 16 µg/mL (≈ 54.7 µM); in the assay with Acinetobacter baumannii [4], 16 µg/mL (≈ 54.7 µM); in the assay with Acinetobacter baumannii [5], 16 µg/mL (≈ 54.7 µM); against Acinetobacter baumannii [7] it was 4 µg/mL (≈ 13.7 µM); against Acinetobacter baumannii [8] it was 16 µg/mL (≈ 54.7 µM); with Acinetobacter baumannii [9], 8 µg/mL (≈ 27.4 µM). The MIC in the assay with Acinetobacter baumannii [10] is 16 µg/mL (≈ 54.7 µM); in the assay on Acinetobacter baumannii [11] it was 32 µg/mL (≈ 109 µM); against Acinetobacter baumannii [12] it was 8 µg/mL (≈ 27.4 µM); in the assay with Acinetobacter baumannii [13] it was 16 µg/mL (≈ 54.7 µM); in the assay with Acinetobacter baumannii [14], 1 µg/mL (≈ 3.42 µM); against Acinetobacter baumannii [15], 32 µg/mL (≈ 109 µM). In addition, the MIC in the assay with Acinetobacter baumannii [16] and against Acinetobacter baumannii [18] was 32 µg/mL (≈ 109 µM) each time.

`CCOCCC(=O)NNc1ccccc1`: the Activity in the assay with Acinetobacter baumannii [1] was determined as 1.42 log10CFU/ml; in the assay on Acinetobacter baumannii [2] it was 1.02 log10CFU/ml; in the assay with Acinetobacter baumannii [6], 2.1 log10CFU/ml; in the assay with Acinetobacter baumannii [17] it was 0.73 log10CFU/ml. The MIC with Acinetobacter baumannii [3] worked out at 16 µg/mL (≈ 76.8 µM); in the assay with Acinetobacter baumannii [4] it was 16 µg/mL (≈ 76.8 µM); with Acinetobacter baumannii [5], 16 µg/mL (≈ 76.8 µM); in the assay with Acinetobacter baumannii [7], 2 µg/mL (≈ 9.6 µM); in the assay with Acinetobacter baumannii [8] it was 16 µg/mL (≈ 76.8 µM); in the assay with Acinetobacter baumannii [9], 8 µg/mL (≈ 38.4 µM). The MIC against Acinetobacter baumannii [10] is 16 µg/mL (≈ 76.8 µM); against Acinetobacter baumannii [11], 32 µg/mL (≈ 154 µM); against Acinetobacter baumannii [12] it was 8 µg/mL (≈ 38.4 µM); against Acinetobacter baumannii [13], 16 µg/mL (≈ 76.8 µM); against Acinetobacter baumannii [14], 1 µg/mL (≈ 4.8 µM); in the assay on Acinetobacter baumannii [15], 32 µg/mL (≈ 154 µM). For the same compound, the values for the MIC in the assay with Acinetobacter baumannii [16] and in the assay on Acinetobacter baumannii [18] were 16 µg/mL (≈ 76.8 µM) and 32 µg/mL (≈ 154 µM), respectively.

Regarding `Oc1ccc(Cl)cc1Cc1cc(Cl)ccc1O` [DICHLOROPHEN], the MIC was 16 µg/mL (≈ 59.5 µM) against Acinetobacter baumannii [3]; 16 µg/mL (≈ 59.5 µM) against Acinetobacter baumannii [4]; 16 µg/mL (≈ 59.5 µM) against Acinetobacter baumannii [5]; 8 µg/mL (≈ 29.7 µM) against Acinetobacter baumannii [7]; 16 µg/mL (≈ 59.5 µM) in the assay on Acinetobacter baumannii [8]; 8 µg/mL (≈ 29.7 µM) in the assay with Acinetobacter baumannii [9]. Moreover, the minimal inhibitory concentration (MIC) against Acinetobacter baumannii [10] is 16 µg/mL (≈ 59.5 µM); in the assay with Acinetobacter baumannii [11], 16 µg/mL (≈ 59.5 µM); with Acinetobacter baumannii [12], 16 µg/mL (≈ 59.5 µM); against Acinetobacter baumannii [13], 32 µg/mL (≈ 119 µM); against Acinetobacter baumannii [14] it was 8 µg/mL (≈ 29.7 µM); in the assay with Acinetobacter baumannii [15] it was 16 µg/mL (≈ 59.5 µM). For the same compound, the MIC against Acinetobacter baumannii [16] and against Acinetobacter baumannii [18] was 16 µg/mL (≈ 59.5 µM) throughout. Moreover, the values for the Activity in the assay on Acinetobacter baumannii [19] and in the assay with Acinetobacter baumannii [20] were 99.9% and “>=3 log10CFU/ml”, respectively.
